system: HIV-1 in permissive cells (MT-4); assay: not given; details: which do not express A3G; cited from earlier work

For `COc1ccccc1NC(=O)c1ccccc1Sc1ccc([N+](=O)[O-])cc1` [5a (RN18), N-(2-Methoxyphenyl)-2-((4-nitrophenyl)thio)benzamide], the “inhibition of HIV-1 replication in permissive cells” value is given as “not in permissive cells”.

system: not listed separately; assay: MTT-based cell viability assay; details: human, HeLa cells
In short: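 HeLa cells harvested in log phase, seeded at 1×10^3 per well in DMEM with 10% FBS, kept at 37 °C with 5% CO2. Test compound added 24 h after seeding from 10× stocks in DMEM; controls were DMEM alone and medium with DMSO (final 1%). At 72 h, MTT (2 mg mL−1 in PBS) added for 4 h; formazan dissolved in DMSO, A550 read. Value is the concentration reducing absorbance to 50% of control.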

Going from `COc1ccccc1NS(=O)(=O)c1ccccc1Sc1ccc(N)cc1` [6d, 2-((4-Aminophenyl)thio)-N-(2-methoxyphenyl)benzenesulfonamide] to `COc1ccccc1S(=O)(=O)Nc1ccccc1Sc1ccc(N)cc1` [6e, N-(2-(4-aminophenylthio)phenyl)-2-methoxybenzenesulfonamide], the CC50 at 72 h falls from > 100 µM to 65 µM.

`COC(=O)c1ccc(Oc2ccccc2NC(=O)c2ccccc2OC)cc1` [33k, Methyl 4-(2-(2-methoxybenzamido)phenoxy)benzoate] and `COC(=O)c1ccc(COc2ccccc2NC(=O)c2ccccc2OC)cc1` [45k, Methyl 4-((2-(2-methoxybenzamido)phenoxy)methyl)benzoate] cannot be ordered by CC50 at 72 h: > 100 µM for the first, > 100 µM for the second.

Going from `COc1ccccc1NC(=O)c1ccccc1Oc1ccc([N+](=O)[O-])cc1` [18a, N-(2-Methoxyphenyl)-2-(4-nitrophenoxy)benzamide] to `COc1ccccc1C(=O)Nc1ccccc1Oc1ccc([N+](=O)[O-])cc1` [29k, 2-Methoxy-N-(2-(4-nitrophenoxy)phenyl)benzamide], the CC50 at 72 h rises from 15 µM to > 100 µM.

Going from `COc1ccccc1NC(=O)c1ccccc1Sc1ccc(N)cc1` [6a, 2-((4-Aminophenyl)thio)-N-(2-methoxyphenyl)benzamide] to `COc1ccccc1C(=O)Nc1ccccc1Sc1ccc(N)cc1` [6c, N-(2-(4-Aminophenylthio)phenyl)-2-methoxybenzamide], the CC50 at 72 h falls from > 100 µM to 60 µM.

`COc1ccccc1NC(=O)c1ccccc1Sc1ccc([N+](=O)[O-])cc1` [5a (RN18), N-(2-Methoxyphenyl)-2-((4-nitrophenyl)thio)benzamide] and `COc1ccccc1C(=O)Nc1ccccc1Sc1ccc([N+](=O)[O-])cc1` [5c, N-(2-(4-Nitrophenylthio)phenyl)-2-methoxybenzamide] cannot be ordered by CC50 at 72 h: > 100 µM for the first, > 100 µM for the second.

First: COc1ccccc1NC(=O)c1ccccc1Sc1ccc([N+](=O)[O-])cc1Cl [16a, 2-(2-Chloro-4-nitrophenylthio)-N-(2-methoxyphenyl)benzamide]
Second: COc1ccccc1NC(=O)c1ccccc1OCc1cccc([N+](=O)[O-])c1 [41j, N-(2-Methoxyphenyl)-2-((3-nitrobenzyl)oxy)benzamide]
The CC50 at 72 h of the first is lower: 50 µM for the first, > 100 µM for the second.

`COc1ccccc1NC(=O)c1ccccc1Oc1ccc(N)cc1` [19a, 2-(4-Aminophenoxy)-N-(2-methoxyphenyl)benzamide] and `COc1ccc(Oc2ccccc2NC(=O)c2ccccc2OC)cc1` [31k, 2-Methoxy-N-(2-(4-methoxyphenoxy)phenyl)benzamide] cannot be ordered by CC50 at 72 h: > 100 µM for the first, > 100 µM for the second.

`COc1ccccc1C(=O)Nc1ccccc1OCc1ccc([N+](=O)[O-])cc1` [40k, N-(2-(4-Nitrobenzyloxy)phenyl)-2-methoxybenzamide] and `COc1ccccc1NC(=O)c1ccccc1OCc1ccc([N+](=O)[O-])cc1` [40j, N-(2-Methoxyphenyl)-2-((4-nitrobenzyl)oxy)benzamide] cannot be ordered by CC50 at 72 h: > 100 µM for the first, > 100 µM for the second.

`COc1ccccc1S(=O)(=O)Nc1ccccc1Sc1ccc([N+](=O)[O-])cc1` [5e, 2-Methoxy-N-(2-(4-nitrophenylthio)phenyl)benzenesulfonamide] and `COc1ccccc1NS(=O)(=O)c1ccccc1Sc1ccc([N+](=O)[O-])cc1` [5d, N-(2-Methoxyphenyl)-2-((4-nitrophenyl)thio)benzenesulfonamide] cannot be ordered by CC50 at 72 h: > 100 µM for the first, > 100 µM for the second.

Going from `CC(C)(C)OC(=O)N1CCN(C(=O)c2ccccc2Sc2ccc([N+](=O)[O-])cc2)CC1` [15h, tert-Butyl 4-(2-((4-nitrophenyl)thio)benzoyl)piperazine-1-carboxylate] to `O=C(Nc1ccccc1CO)c1ccccc1Sc1ccc([N+](=O)[O-])cc1` [15e, N-(2-(Hydroxymethyl)phenyl)-2-((4-nitrophenyl)thio)benzamide], the CC50 at 72 h rises from 70 µM to > 100 µM.

`COc1ccccc1CC(=O)Nc1ccccc1Sc1ccc([N+](=O)[O-])cc1` [5f, 2-(2-Methoxyphenyl)-N-(2-((4-nitrophenyl)thio)phenyl)acetamide] and `O=C(Cc1ccccc1F)Nc1ccccc1Sc1ccc([N+](=O)[O-])cc1` [5g, 2-(2-Fluorophenyl)-N-(2-((4-nitrophenyl)thio)phenyl)acetamide] cannot be ordered by CC50 at 72 h: > 100 µM for the first, > 100 µM for the second.

Compared with `O=C(Nc1ccccc1CO)c1ccccc1Oc1ccc([N+](=O)[O-])cc1` [18e, N-(2-(hydroxymethyl)phenyl)-2-(4-nitrophenoxy)benzamide], `COc1ccccc1C(=O)Nc1ccccc1Oc1ccc(OC(C)=O)cc1` [32k, 4-(2-(2-Methoxybenzamido)phenoxy)phenyl acetate] is higher in CC50 at 72 h: 25 µM for the first, > 100 µM for the second.

`COc1ccc(COc2ccccc2C(=O)Nc2ccccc2OC)cc1` [43j, 2-(4-methoxybenzyloxy)-N-(2-methoxyphenyl)benzamide] and `COc1ccccc1C(=O)Nc1ccccc1Oc1ccc(N(C)C)cc1` [30k, N-(2-(4-(Dimethylamino)phenoxy)phenyl)-2-methoxybenzamide] cannot be ordered by CC50 at 72 h: > 100 µM for the first, > 100 µM for the second.

`O=C(Nc1cccc(CO)c1)c1ccccc1Sc1ccc([N+](=O)[O-])cc1` [15f, N-(3-(Hydroxymethyl)phenyl)-2-((4-nitrophenyl)thio)benzamide] and `O=C(Nc1ccc2c(c1)OCO2)c1ccccc1Sc1ccc([N+](=O)[O-])cc1Cl` [16d, N-(Benzo[d][1,3]dioxol-5-yl)-2-((2-chloro-4-nitrophenyl)thio)benzamide] cannot be ordered by CC50 at 72 h: > 100 µM for the first, > 100 µM for the second.

`COc1ccccc1NC(=O)c1ccccc1Sc1ccccc1` [4a, N-(2-Methoxyphenyl)-2-(phenylthio)benzamide] and `COc1ccccc1NC(=O)c1ccccc1Oc1ccc2c(c1)OCO2` [23h, 2-(Benzo[d][1,3]dioxol-5-yloxy)-N-(2-methoxyphenyl)benzamide] cannot be ordered by CC50 at 72 h: > 100 µM for the first, > 100 µM for the second.

Source: paper PMC3517065 (ChemMedChem, 2012)
